Shown are actives, neighbours in structure and some others; about 4.1% of the full set was active somewhere.
KCNQ1 inh: inhibitors of human KCNQ1 channel, primary screen, cell-based, thallium flux, high-throughput | Potassium voltage-gated channel subfamily KQT member 1 (Homo sapiens), P51787 | 310,000 compounds, 1.3% hits | CHO-K1 KCNQ1, FluxOR thallium flux fluorescence; hits give high values | B-score at 10 µM;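 active = compounds whose thallium flux B-score, printed positive for inhibition, exceeds three library SD while starting fluorescence stays within three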;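 note: channel opened by potassium depolarization with thallium stimulus after 20 min compound exposure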
KCNK9 inh: KCNK9 potassium channel inhibitors, primary screen, HEK293 cells, thallium flux; 310,000 compounds, 1.2% hits; B-score at 10 µM; Potassium channel subfamily K member 9 (Homo sapiens), Q9NPC2; AID 488922, 2010; FluxOR thallium flux fluorescence; hits give low values;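 active = ratio B-score over 3 SD below the library mean, with starting fluorescence within 5 SD of its mean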;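 note: negative B-score means less thallium flux so channel inhibition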
KCNK3 inh: human KCNK3 channel inhibitors, primary screen, CHO cells, FluxOR thallium flux, B-score; Potassium channel subfamily K member 3 (Homo sapiens), O14649; FluxOR fluorescence; hits give low values; B-score at 10 µM; 340,000 compounds, 0.84% hits;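 active = B-score under library mean minus 4 SD, starting fluorescence ratio at most library mean plus 5 SD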;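 note: more negative B-score means stronger inhibition of thallium flux through KCNK3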
KCNQ1 pot: potentiators or activators of KCNQ1 channel, primary screen, cell-based, thallium flux, high-throughput | Potassium voltage-gated channel subfamily KQT member 1 (Homo sapiens), P51787 | 310,000 compounds, 0.35% hits | CHO-K1 KCNQ1, thallium flux FluxOR fluorescence; hits give high values | B-score at 10 µM;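 active = fluorescence ratio B-score, a plate-corrected score, at least three library SD, with initial intensity B-score within 5 SD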
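Assay system: CHO-K1 cells stably expressing KCNQ1. Medium: assay buffer for compound exposure, DMSO matched across wells. Timing: 37 °C overnight plating, 90-min dark dye load, 20-min compound pretreatment. Signal: kinetic FluxOR fluorescence, 10 s baseline plus 110 s post-stimulus.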
Cl transport mod: KCC2 cotransporter modulators, thallium flux, primary screen, cell-based, HEK293 KCC2, FluoZin-2 fluorescence, MLSMR | Solute carrier family 12 member 5 (Homo sapiens), Q9H2X9 | KCC2 cells, thallium flux FluoZin-2 fluorescence | B-score of Tl+ flux slope (higher = more flux/activation; lower = inhibition) at 10 µM | 190,000 compounds, 2.2% hits;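 active = thallium flux slope and its plate-corrected score both differing from the plate sample mean at a set confidence after two filtering rounds, in either direction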;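 note: slope of fluorescence scaled to starting intensity during 10 to 20 s after thallium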
hERG rescue: hERG rescue from dofetilide block, primary screen, cell-based, CHO-hERG, FluxOR thallium flux, dofetilide IC70 | Voltage-gated inwardly rectifying potassium channel KCNH2 (Homo sapiens), Q12809 | dofetilide IC70 present | activation (rescue from dofetilide block), less the hit threshold, % at 10 µM | 310,000 compounds, 0.51% hits | AID 1511, 2009;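 active = activation above the mean of controls blocked by dofetilide plus 5 SD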;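 note: thallium influx through hERG after potassium depolarization seen as dye fluorescence rise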
Target sequence (Q12809 whole entry, looked up): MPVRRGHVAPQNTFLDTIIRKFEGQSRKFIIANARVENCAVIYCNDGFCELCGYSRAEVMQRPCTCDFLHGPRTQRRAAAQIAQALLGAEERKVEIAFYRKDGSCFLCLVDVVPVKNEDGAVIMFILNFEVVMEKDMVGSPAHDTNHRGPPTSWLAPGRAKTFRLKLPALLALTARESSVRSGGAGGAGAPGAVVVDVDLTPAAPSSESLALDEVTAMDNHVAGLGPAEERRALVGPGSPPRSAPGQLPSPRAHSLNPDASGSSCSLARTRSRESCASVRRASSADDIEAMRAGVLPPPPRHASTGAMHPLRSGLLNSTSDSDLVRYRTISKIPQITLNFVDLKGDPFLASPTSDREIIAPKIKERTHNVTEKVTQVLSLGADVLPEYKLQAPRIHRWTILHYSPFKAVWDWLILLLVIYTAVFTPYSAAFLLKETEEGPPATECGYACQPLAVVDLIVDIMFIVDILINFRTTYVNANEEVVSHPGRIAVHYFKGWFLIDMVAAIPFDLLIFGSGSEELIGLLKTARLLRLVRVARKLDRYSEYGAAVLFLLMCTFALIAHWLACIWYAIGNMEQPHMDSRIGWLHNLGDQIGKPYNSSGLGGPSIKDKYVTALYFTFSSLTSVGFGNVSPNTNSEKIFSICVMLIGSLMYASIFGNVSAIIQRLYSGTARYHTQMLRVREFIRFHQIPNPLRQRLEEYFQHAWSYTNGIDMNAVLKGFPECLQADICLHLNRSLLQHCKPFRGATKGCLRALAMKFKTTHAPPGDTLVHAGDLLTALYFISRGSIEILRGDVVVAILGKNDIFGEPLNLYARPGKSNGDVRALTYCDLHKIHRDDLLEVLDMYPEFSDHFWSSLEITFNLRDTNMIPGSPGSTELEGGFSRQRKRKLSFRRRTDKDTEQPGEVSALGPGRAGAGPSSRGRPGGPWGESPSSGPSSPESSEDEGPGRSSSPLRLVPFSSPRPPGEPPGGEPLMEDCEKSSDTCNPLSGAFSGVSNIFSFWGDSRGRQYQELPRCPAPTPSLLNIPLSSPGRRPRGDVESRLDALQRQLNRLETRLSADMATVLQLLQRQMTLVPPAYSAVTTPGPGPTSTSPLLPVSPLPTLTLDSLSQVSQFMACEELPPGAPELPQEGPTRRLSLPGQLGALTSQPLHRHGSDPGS
KCC2 sec1: KCC2 modulators in sodium-free buffer, confirmation, cell-based, HEK293 KCC2, thallium flux, secondary assay; shares compounds with Cl transport mod; FluoZin2 fluorescence; hits give high values; normalised thallium flux (F/F0 slope) at 10 µM; 3,700 compounds, 15% hits;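 active = thallium flux slope above the same plate's solvent-only control mean plus 3 SD; inconclusive = the two replicate wells disagree; inactive = no significant difference from solvent-only control wells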
KCC2 bumet counter: thallium flux persisting under bumetanide in KCC2 cells, confirmation, counter-screen for KCC2 modulator project, cell-based, HEK293 KCC2, FluoZin2, secondary assay 3. shares compounds with Cl transport mod. HEK293-KCC2 + bumetanide/ouabain; hits give high values. normalized thallium flux at 10 µM. 3,700 compounds, 49% hits;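 active = thallium entry rate above the same plate's blocked-transporter control wells by more than 3 SD; inconclusive = the two repeat wells disagree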;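 note: raw slope of fluorescence over initial fluorescence between 10 and 20 s after thallium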
KCC2 sec2: KCC2 modulators without ouabain present, confirmation, cell-based, HEK293 KCC2, thallium flux, FluoZin2, secondary assay 2; normalized thallium flux at 10 µM; thallium flux FluoZin2 fluorescence; actives lie on both sides; F/F0 rise rate, 10–20 s post-thallium; AID 1715, 2009; 3,700 compounds, 23% hits; shares compounds with Cl transport mod;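 active = thallium flux slope more than 3 SD above or below the plate's solvent-only control mean, mostly below; inconclusive = the two repeat wells disagreed; inactive = no significant shift from solvent-only controls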
HEK counter1: thallium flux modulation in parental HEK cells, confirmation, counter-screen for KCC2 modulator project, cell-based, counterscreen 1 | shares compounds with Cl transport mod | HEK293 parental cells, thallium flux FluoZin2, ouabain; baseline-ratio fluorescence slope, 10–20 s after thallium | thallium flux rate (normalised fluorescence) at 10 µM | AID 1716, 2009 | 3,700 compounds, 46% hits;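 active = thallium flux rate significantly above the same plate's solvent-only control wells, beyond their mean plus 3 SD; inconclusive = the two replicate wells gave conflicting results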
KCC2 retest ouab: KCC2 inhibitors and activators, ouabain retest, confirmation, HEK-KCC2 cells. raw Tl+ flux slope (below DMSO = inhibition, above = activation) at 10 µM. HEK293-KCC2, thallium flux FluoZin2 fluorescence; bidirectional: low = inhibitor, high = activator. AID 1717, 2009. 3,700 compounds, 48% hits. shares compounds with Cl transport mod;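 active = thallium flux slope beyond 3 SD from same-plate DMSO control mean in most replicates, usually higher, sometimes lower; inconclusive = repeat tests gave conflicting results; inactive = no significant difference from controls in most replicates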;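 note: slope of initial-normalized fluorescence between seconds 10 and 20 after thallium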
HEK293 Tl flux2: native HEK Tl+ uptake effects, second counter-screen – HEK cells, counterscreen 2, counter-screen for KCC2 modulator project, confirmation. thallium flux slope at 10 µM. HEK293 parental, thallium flux FluoZin-2 fluorescence slope. shares compounds with Cl transport mod. AID 1718, 2009. 3,700 compounds, 33% hits;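 active = thallium flux slope above the same plate's solvent-control mean plus 3 SD in both duplicate wells; inconclusive = duplicate wells that disagreed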;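 note: run without ouabain in cells lacking the KCC2 cotransporter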
Large screens that a line does not name were inactive (follow-up assays come after a bar, where shown).

Cc1ccc(C(=O)Nc2c(-c3cccs3)nc3cc(C)ccn23)cc1	none (no result: Cl transport mod)
CC(C)CC(C(=O)NC1CCCC1)N(Cc1cccs1)C(=O)c1snc(C(N)=O)c1N (configuration not stated)	none
NNC(=S)Nc1ccc(C(F)(F)F)cc1Cl	Cl transport mod 16.2 | KCC2 sec1 inactive | KCC2 bumet counter 0.03 | KCC2 sec2 inactive | HEK counter1 0.02 | KCC2 retest ouab inactive | HEK293 Tl flux2 0.0142
Cn1c(/C(C#N)=C/Nc2ccccn2)nc2ccccc21	none
Cn1cccc1Cc1nnc(SCC(=O)N2CCCc3ccccc32)n1-c1ccc(F)cc1	none
CC1(C)CC(n2c(=S)[nH]c3ccccc3c2=O)CCO1 (configuration not stated)	Cl transport mod 14.2 | KCC2 sec1 inactive | KCC2 bumet counter 0.0353 | KCC2 sec2 inactive | HEK counter1 0.0222 | KCC2 retest ouab 0.0308 | HEK293 Tl flux2 inconclusive
Cc1cccc(N2N=C(C(=O)N3Cc4ccccc4CC3C(N)=O)CCC2=O)c1 (configuration not stated)	none (no result: KCNQ1 inh, KCNK9 inh, KCNQ1 pot, Cl transport mod, hERG rescue)
CCOc1ccc(/C=C2\SC(=S)NC2=O)cc1OC	Cl transport mod 9.4 | KCC2 sec1 0.0129 | KCC2 bumet counter 0.0205 | KCC2 sec2 inconclusive | HEK counter1 0.0159 | KCC2 retest ouab inactive | HEK293 Tl flux2 0.012
COC(=O)c1ccc(C(C(=O)NCc2ccccc2)N(Cc2cccs2)C(=O)c2cnccn2)cc1 (configuration not stated)	none (no result: Cl transport mod) | KCC2 sec1 inactive | KCC2 bumet counter inactive | KCC2 sec2 inactive | HEK counter1 inactive | KCC2 retest ouab inactive | HEK293 Tl flux2 inactive
Cc1ccccc1C(=O)Nc1nnc(-c2ccc(F)cc2)o1	Cl transport mod 7.3 | KCC2 sec1 0.013 | KCC2 bumet counter 0.024 | KCC2 sec2 inactive | HEK counter1 0.016 | KCC2 retest ouab inactive | HEK293 Tl flux2 inconclusive
CC1CN(C(=O)COC(=O)[C@@H](NC(=O)c2ccccc2Cl)C(C)C)CC(C)O1 (some centres not stated)	none (no result: KCNQ1 inh, KCNK9 inh, KCNQ1 pot, Cl transport mod, hERG rescue)

From PubChem
